# High-throughput results: PubChem BioAssay, several laboratories
# An excerpt weighted towards active compounds, which were near 1.9% of everything screened.
# HCV core dimer – HCV core protein dimerization inhibition; TR-FRET GST/Flag-core106 dimerization, 1536-well; inhibition, % at 5 µM; hit rate 0.33% among 300,000; AID 1899;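 active means inhibition above the mean of all tested compounds plus 3 SD, set per screening campaign, cut at about 45% in these data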
#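 Assay system – GST-tagged and Flag-tagged HCV core protein residues 1-106 · Quantity – core106 proteins, GST 13.5 nM and Flag 17 nM · Benchmarks – unlabelled core106 and no-GST-core106 wells · Read-out basis – percent inhibition of core106 dimerization signal · Detection – time-resolved FRET, ex 340 nm, em 617 and 671 nm · Schedule – 4 h at 22.5 °C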
# Rce1 inh – inhibitors of yeast Ras-converting enzyme | Q03530 | yeast membranes, quenched prenylated peptide cleavage fluorescence | calls only | hit rate 0.27% among 290,000;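 active means fall in fluorescence gain of 50% or more versus controls, with final raw signal at or below 3038400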
# NadD block – blocks S. aureus nicotinate mononucleotide adenylyltransferase; purified NadD enzyme, colorimetric absorbance read-out; inhibition, % at 20 µM; hit rate 0.78% among 360,000; AID 602399; in the data active means inhibition above about 26%
# Pemphigus Ab inh – blocks pemphigus antibody binding to human desmoglein-3 | DSG3-coupled beads, scFv-anti-DSG3-GFP binding, flow cytometry; stronger effect = lower value | binding (percent of control), % at 10 µM | P32926 | hit rate 0.48% among 310,000;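 active means binding more than 3 SD below its plate's average and above zero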
# TbMetRS inhib – Trypanosoma brucei MetRS inhibition; purified T. brucei MetRS, ATP depletion, Kinase-Glo luminescence; hit rate 0.4% among 360,000; inhibition, % at 11.9 µM;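 active means inhibition above a per-plate cutoff of the control wells' mean inhibition plus 3 SD, cut at about 5.5% in these data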
#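 Material – parasite MetRS enzyme · Medium – HEPES-MgCl2-KCl buffer plus DTT, spermine, BSA, pyrophosphatase · Reagent – ATP, methionine and E. coli bulk tRNA substrates · Times – 15 min enzyme-compound preincubation, 2 h reaction, 10 min detection, 25 °C · Measured by – luminescence of leftover ATP · Evaluation – percent inhibition relative to median high and low control wells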
# Hits are given with their value; – = inactive; ? = inconclusive; · = no result given; + = active, no number.
SMILES,HCV core dimer,Rce1 inh,NadD block,Pemphigus Ab inh,TbMetRS inhib
CCc1nnc2n1N=C(c1ccc(-c3cc(Cl)ccc3Cl)o1)CS2,61,–,–,–,–
O=C1COc2cc(ccc2[N+](=O)[O-])Oc2ccc(cc2Cl)C(=O)CCCCO1,–,–,–,–,–
COc1ccc(C(=O)Cc2ccccc2)cc1OC,–,–,–,–,–
COc1ccc([N+](=O)[O-])cc1C1NN=C(c2ccccc2O)S1 (configuration not stated),–,–,35,·,–
CCN(CC)c1ccc(/C=N/NC(=O)CNC(=O)c2ccc3c(c2)OCCO3)cc1,–,–,–,–,–
COCCN=c1scc(-c2ccco2)n1/N=C/c1ccc(O)c(O)c1O,54,·,39,–,–
COc1ccc(C(=O)NCCN2CCCC2)cc1OC,–,–,–,·,–
CCCC(=O)Nc1nnc(SCC(=O)Nc2nc(C)cs2)s1,–,–,–,–,–
Cc1cc2c(c(=O)n1CCc1ccccc1)C(c1ccco1)C(C#N)=C(N)O2 (configuration not stated),–,–,–,·,–
CN(C)c1ccc(/C=C(/C#N)C(=O)Nc2nc3c(s2)CCN(Cc2ccccc2)C3)cc1,·,·,57,–,–
N=c1c(C(=O)NCc2ccc(F)cc2)cc2c(=O)n3ccccc3nc2n1Cc1ccco1,–,–,31,–,–
CC(C)(C)c1ccc(C(=O)NC(=S)NNC(=O)c2cccs2)cc1,–,–,–,81,–
CN(C)c1ccc(/C=N/NC(=O)CNC(=O)c2ccc3c(c2)OCCO3)cc1,–,+,–,–,–
O=S1(=O)c2ccccc2N=NN1Cc1cc(Cl)cc(Cl)c1,46,–,·,·,·
O=C(CSc1oc(-c2ccco2)nc1S(=O)(=O)c1ccccc1)NCC1CCCO1 (configuration not stated),–,–,–,·,–
C=CCOc1ccc2cccc(/C=N/NC(=O)c3cc4cc([N+](=O)[O-])ccc4s3)c2c1,–,–,–,–,–
C#CCOCCOCCOCCNc1nc(N2CCN(C(=O)C(Cc3cc4ccccc4[nH]3)n3cc(C(N)C(C)CC)nn3)CC2)nc(N2CCN(C(=O)C(Cc3cc4ccccc4[nH]3)n3cc(C(N)C(C)CC)nn3)CC2)n1 (configuration not stated),–,–,42,–,·
COc1ccc(-c2cnc(SCC(=O)Nc3ccc4c(c3)OCO4)n2Cc2ccco2)cc1,·,–,–,·,–
CCOC(=O)c1c(C)[nH]c(C(=O)CN2C(=O)NC(C)(c3ccc(C)cc3)C2=O)c1C (configuration not stated),–,–,–,–,–
COc1ccc(NC(=S)N/N=C2/CCCc3c(C)cc(C)cc32)cc1,–,–,–,-6.5,–
COc1ccc(NC(=O)c2ccccc2)c([N+](=O)[O-])c1,–,–,–,–,–
CCN(CC(=O)Nc1ccc(OC)cc1)C(=O)Cc1cccs1,52,–,–,–,–
C/C(=N\NC(=S)NC1CCCCC1)c1ccc(O)cc1,–,–,–,–,–
C/C=C/C=C\C(=O)Nc1cccc(C2=NOC3(C2)C[C@H](C(N)=O)N(C(=O)/C=C/C)C3)c1 (some centres not stated),48,–,–,?,–
CCN1CC2([N+](=O)[O-])C=CC(=O)C([N+](=O)[O-])(C1)C2CC(=O)c1ccccc1 (configuration not stated),54,–,–,–,–
SMILES,HCV core dimer,Rce1 inh,NadD block,Pemphigus Ab inh,TbMetRS inhib
O=C1c2ccccc2-c2onc3ccc(NCc4ccco4)c1c23,–,–,–,58,–
COc1cc(/C=C(\C#N)c2nc3ccc(C)cc3[nH]2)cc([N+](=O)[O-])c1O,·,·,–,–,–
CC(C)(C)SCCNC(=O)CN(c1ccccc1)S(=O)(=O)c1ccc(F)cc1,–,–,–,5.2,–
O=C(c1c[nH]c2ccccc12)N1CCN(c2ccccc2)CC1,–,–,–,–,–
Cc1cccc(N2C(=O)C3CCC(c4ccccc4)CC3C2=O)c1 (configuration not stated),–,–,–,–,–
O=C(CCCN1C(=O)c2ccccc2C1=O)Nc1sc2c(c1C(=O)NCc1ccco1)CCC2,–,–,–,–,–
O=S(=O)(Nc1cccnc1)c1cc(Cl)ccc1Cl,–,–,–,–,–
COc1ccccc1N1CCN(C(CNS(=O)(=O)c2ccccc2)c2ccccc2)CC1 (configuration not stated),–,–,–,·,–
COc1ccc(C(=O)NN=C(Cc2ccccc2)Cc2ccccc2)cc1OC,–,–,–,0.8,–
COc1ccc(-n2c(SCC(=O)Nc3cc(C)on3)nc3c([nH]c4ccccc43)c2=O)cc1,–,–,–,-8.2,–
N#Cc1cc(N)c(Nc2ccccc2)cc1C#N,–,–,–,–,8.2
Cn1c(=O)c2c(nc(NCCOc3ccc(F)cc3)n2C)n(C)c1=O,–,–,–,91,–
C=CCN1C(=O)c2ccc(C(=O)N(CC(C)C)c3c(N)n(CCCC)c(=O)[nH]c3=O)cc2C1=O,–,–,–,76,–
CCc1cc(=O)oc2c(C)c(OC(C)C(=O)NC3CC(C)(C)NC(C)(C)C3)ccc12 (configuration not stated),–,+,–,–,–
CN(C(=O)COc1ccc(Br)cc1Cl)C1CCCCC1,–,–,–,–,–
Nc1cccc(C2=Nc3cccc4cccc(c34)N2)c1,72,–,–,–,–
CCC(C)(C)c1ccc(OCCCC[n+]2cccc(C)c2C)c(C(C)(C)CC)c1,–,+,–,–,–
Cc1ccccc1NCC(=O)N/N=C/c1ccc([N+](=O)[O-])cc1,–,–,–,–,–
Cc1ccc(NC(=S)NC(=O)c2ccc(F)cc2)cc1S(=O)(=O)Nc1cccc(Cl)c1,–,–,–,–,–
CC(C)NC(=O)c1ccccc1N(Cc1ccccc1)S(C)(=O)=O,–,–,–,·,–
O=c1n(CCCN2CCN(c3cccc(Cl)c3)CC2)nc2ccccn12,–,–,–,–,–
O=C(O)CCSc1nc2ccc(Br)cc2[nH]1,–,–,–,·,–
COc1ccc(-c2[nH]n(-c3ccc([N+](=O)[O-])cc3)c(=O)c2C=NCc2ccc(F)cc2)cc1,–,–,–,–,–
CCn1c2ccccc2c2cc(/C=N/NC(=O)c3cccc(C)c3)ccc21,48,–,–,·,–
N#Cc1c(-c2ccc(Cl)cc2)cc(-c2ccccc2)nc1SCC(=O)O,–,–,–,–,–
O=C1/C(=C/c2ccccc2)SC(=S)N1CC(=O)N1CCCCC1c1cccnc1 (configuration not stated),–,–,45,–,–
COc1ccccc1-c1cc(C(F)(F)F)n2ncc(C(=O)N3CCc4ccccc4C3)c2n1,–,–,–,·,–
COc1ccccc1/C=C1\SC(=S)N(CCC(=O)NNC(=O)c2ccccc2O)C1=O,–,–,32,–,–
COc1cc(N2Cc3ccccc3C2)ccc1C=O,46,–,–,–,–
